Tn7 DDE FP – inhibitors of Tn7 peptide binding to human fibrin DD(E). FP displacement of FITC-Tn7 peptide from fibrin DD(E); 0% = median of compound wells per plate. inhibition, % at 8.3 µM. actives 0.13% (n = 370,000). AID 720508;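 active = inhibition above the mean of compounds falling within the control limits plus 3 SD of them, cut at about 14% in these data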;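 also: 0% = plate median of compound wells and 100% = 10 µM Aha-Tn7 peptide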
Target sequence (P02675 whole entry, looked up): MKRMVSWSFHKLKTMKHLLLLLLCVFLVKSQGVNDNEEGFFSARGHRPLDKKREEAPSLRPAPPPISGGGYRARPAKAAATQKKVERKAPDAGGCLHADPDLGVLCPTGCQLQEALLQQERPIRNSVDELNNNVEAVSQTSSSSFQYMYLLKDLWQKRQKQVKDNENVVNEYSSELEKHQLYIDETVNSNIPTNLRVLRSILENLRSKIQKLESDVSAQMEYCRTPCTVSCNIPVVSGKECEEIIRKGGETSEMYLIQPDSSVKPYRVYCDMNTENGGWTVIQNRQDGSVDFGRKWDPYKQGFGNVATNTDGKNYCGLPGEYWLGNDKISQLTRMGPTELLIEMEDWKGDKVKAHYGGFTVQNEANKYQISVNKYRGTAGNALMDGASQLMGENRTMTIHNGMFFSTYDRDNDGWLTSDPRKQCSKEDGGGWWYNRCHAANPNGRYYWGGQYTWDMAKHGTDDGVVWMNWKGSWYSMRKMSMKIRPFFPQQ
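Test system – human fibrin DD(E) · Times – 10 min preincubation, 3 h with tracer, room temperature · Detection – fluorescence polarization of the labelled Tn7 tracer · Measure – percent inhibition normalized to high-control wells · Benchmarks – high control wells with 10 µM unlabelled Aha-Tn7 peptide (full inhibition) · Repeats – singlicate testing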
UHRF1 binding – human UHRF1 methylated DNA binding inhibitors | Q96T88 | UHRF1 binding to methylated oligo, TR-FRET | inhibition, % at 4.4 µM | actives 0.75% (n = 370,000) | AID 687016; in the data active = inhibition above about 21%;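 also: UHRF1 SRA domain binding a hemimethylated CpG hairpin DNA probe; 0% = median of test compound wells and 100% = reference inhibitor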
MBD2 inh – blocks human MBD2 binding to methylated DNA; Q9UBB5; TR-FRET, MBD2 binding to methylated oligonucleotide; inhibition, % at 4.4 µM; actives 0.31% (n = 370,000); in the data active = inhibition above about 13%
LEDGF integ inh – blocks HIV-1 LEDGF/p75-dependent DNA integration; inhibition, % at 3.7 µM; AID 743269; actives 0.64% (n = 370,000); TR-FRET IN-LEDGF/p75 DNA integration, Eu/Cy5;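 active = inhibition above the screen-wide mean plus 3 SD, cut at about 13% in these data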;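 also: signal is the Cy5 over europium emission ratio at 671 and 618 nm; 0% = plate median of compound wells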
TDP2 absorb – blocks human TDP2 phosphodiesterase activity; O95551; recombinant TDP2, T5PNP hydrolysis, p-nitrophenol absorbance 415 nm; inhibition, % at 12.8 µM; actives 0.34% (n = 370,000); AID 720702;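 active = inhibition above the mean of all tested compounds plus 3 SD, set per campaign, cut at about 25% in these data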;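 also: 0% = DMSO with enzyme and 100% = buffer with substrate but no TDP2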
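Incubation: 2 h at 37 °C; Test system: recombinant human TDP2; Quantity: enzyme 120 nM; Read-out basis: percent inhibition; Medium: 50 mM Tris-HCl pH 7.5 with Mg2+, KCl, DTT, BSA; Repeats: single replicate; Compound: 12.8 µM single point, 1% DMSO; Signal: epi absorbance; Reagent: 5 mM T5PNP chromogenic substrate; Benchmarks: no-enzyme high, DMSO-plus-enzyme low.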
Tn6 DDE FP – DD(E)-Tn6 binding inhibition, primary FP screen; P02675; Fibrin DD(E) TRITC-Tn6 fluorescence polarization displacement; inhibition, % at 8.3 µM; actives 0.21% (n = 370,000); AID 720509;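 active = inhibition above a per-campaign cutoff: mean of compounds within control limits plus 3 SD, cut at about 15% in these data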;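 also: 0% = median of all compound wells on the plate and 100% = blocking peptide control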
IN multimer up – counter-screen for LEDGF/p75 integration inhibitors: HIV-1 integrase multimerization activators; activation, % at 7.7 µM; shares compounds with LEDGF integ inh; TR-FRET HIV-1 integrase multimerization, biochemical; actives 17% (n = 2,000); AID 1053131; in the data active = activation above about 8.9%
TR-FRET interf – TR-FRET optical interference, LEDGF/p75 integration counter-screen | shares compounds with LEDGF integ inh | TR-FRET optical interference counterscreen, HIV-1 IN multimerization | inhibition, % at 7.7 µM | 2,000 tested, under 10 active;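 active = inhibition above the mean over all tested compounds plus 3 SD, which no compound reached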;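 also: 0% = integrase with antibodies and DMSO and 100% = antibodies without integrase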
LEDGF integ conf – confirmation of HIV-1 LEDGF/p75-dependent integration inhibitors; shares compounds with LEDGF integ inh; TR-FRET LEDGF/p75-dependent HIV-1 integration, biochemical; inhibition, % at 3.7 µM; actives 36% (n = 2,000); in the data active = inhibition above about 14%
The depositor's hits bear a star; nt = no result shown. Shown are actives, neighbours in structure and some others; about 1.9% of the full set was active somewhere.

SMILES	Tn7 DDE FP	UHRF1 binding	MBD2 inh	LEDGF integ inh	TDP2 absorb	Tn6 DDE FP	IN multimer up	TR-FRET interf	LEDGF integ conf
Cc1ccc(-c2c(C(=O)O)c(C(=O)O)c3n2CSC3)cc1	1	2	-4	14*	9	-5	0	-1	-5
COc1ccc(-n2nc(C(=O)O)cc2-c2ccccc2)cc1	0	1	1	29*	1	2	1	-4	-5
O=C(CN1C(=O)c2ccccc2C1=O)NCc1ccccn1	-4	1	1	0	5	-4	nt	nt	nt
O=Cc1cc(N=Nc2ccccc2Cl)ccc1O	7	-3	2	17*	6	-1	-3	13	49*
CCCCCN(C(=O)Cc1c(C)n(CCCCC)c2ccccc12)c1ccc(Oc2cccnc2)c(C)c1	4	-2	3	1	0	-7	nt	nt	nt
NS(=O)(=O)c1ccc(CCNC(=O)c2ccc(Cl)nc2)cc1	-6	1	1	16*	-8	5	0	2	-8
CCc1ccc(N2C=C(C(=O)OC)C(c3cccc4ccccc34)C(C#N)=C2N)cc1 (centres undefined)	-6	7	9	22*	-10	-1	1	-3	4
CCN=C1S/C(=C\c2cc(Cl)c(OC)c(OC)c2)C(=O)N1CC	-4	0	1	17*	4	-1	0	1	-11
Cc1ccc(-n2c(COc3ccccc3)nnc2SCC(=O)Nc2ccc3c(c2)OCO3)cc1	-5	-1	-1	1	-2	-2	nt	nt	nt
Cc1cc(C)c(OC2(c3ccccc3)OC(=O)c3ccccc32)c(C)c1 (centres undefined)	7	-1	-2	31*	2	4	3	-9	-5
Cc1noc(/C=C/N(C)C)c1S(=O)(=O)N1CCCC(C(=O)Nc2ccc3c(c2)OCO3)C1 (centres undefined)	-3	0	1	15*	-10	3	-1	6	-4
COC(=O)c1cc(=O)nc(NN=Cc2ccccc2O)s1	-2	-2	-4	3	7	-4	nt	nt	nt
CCOc1ccc(NC(=O)CC(NC(C)=O)c2ccccc2)cc1S(=O)(=O)N1CCCC1 (centres undefined)	2	6	-5	14*	-10	4	0	-2	-2
S=C1NCCN1c1ccc(Cl)cc1	-2	1	-5	-2	0	0	nt	nt	nt
COc1ccc(C(C(=O)NCC2CCCO2)N(C(=O)Cn2nnc3ccccc32)c2ccccc2C(C)=O)cc1OC (centres undefined)	1	1	-2	-2	16	-3	nt	nt	nt
N#Cc1ccccc1S(=O)(=O)N1CCN(c2nc(-c3cccs3)nc3ccccc23)CC1	-6	-1	1	0	8	-4	nt	nt	nt
CN(C)S(=O)(=O)c1cccc(NC(=S)Nc2cc(Cl)cc(Cl)c2)c1	2	0	1	-5	9	3	nt	nt	nt
CN(C)c1ccc(C=c2c3cc([N+](=O)[O-])ccc3n3c2cc(-c2ccccc2)[n+]3C)cc1	-2	15	3	-4	-6	-7	nt	nt	nt
CCCCOc1ccc(C(=O)NC2CCCCN(CCC)C2=O)cc1 (centres undefined)	0	-1	-1	-2	-5	2	nt	nt	nt
COc1ccc(C2=C(c3ccc([N+](=O)[O-])cc3)C(=O)OC2)cc1	-1	1	-1	-3	4	-3	nt	nt	nt
O=C(COC(=O)CCCNC(=O)c1ccc(Cl)cc1)NCc1ccccc1Cl	2	0	3	-1	8	-6	nt	nt	nt
COc1ccc(CC(=O)OC(C)CN2CCCCC2)cc1 (centres undefined)	-7	1	-5	15*	-8	-4	-1	4	3
O=C(Nc1nccs1)c1ccc(S(=O)(=O)N2CCCCC2)cc1	3	2	2	15*	-2	-2	0	-1	2
O=C(COC(=O)c1c2c(nc3ccccc13)/C(=C\c1ccco1)CC2)NC1CCCC1	-4	19	11	28*	-1	-1	34*	-121	50*
COc1ccc2nc(-c3ccc(CN4CCC(c5nc6ccccc6[nH]5)CC4)cc3)c(-c3ccccc3)nc2c1	7	-1	2	0	-6	-7	nt	nt	nt
SMILES	Tn7 DDE FP	UHRF1 binding	MBD2 inh	LEDGF integ inh	TDP2 absorb	Tn6 DDE FP	IN multimer up	TR-FRET interf	LEDGF integ conf
CCCCCCCCN1C(=O)[C@@H](CC(=O)N2CCN(C(=O)OCC)CC2)C[C@@]2(C(=O)OC)C1=C[C@H](C(C)(C)C)O[C@@H]2C	2	-1	-1	-3	-2	11	nt	nt	nt
CCNC(=O)N1CCN(c2ccc(N3CCN(C(=O)NCC)[C@H](C)C3)c(C)c2)[C@@H](C)C1	5	0	-5	1	8	-5	nt	nt	nt
COc1ccc(Cn2c(C)c(CC(=O)Nc3ccc(Oc4cccnc4)c(C)c3)c3ccccc32)cc1	-1	-3	-2	-3	-6	6	nt	nt	nt
CCCc1cnc(Nc2nc(C(N)Cc3ccc(OC)cc3)cs2)nc1 (centres undefined)	-1	0	6	13*	-12	0	-1	4	-8
CCCNC(=O)C1(C)CCCN(C(=O)c2cc(C)nn2C(C)(C)C)C1 (centres undefined)	-2	0	6	28*	2	3	-4	18	0
O=C1CC(Nc2ccccc2)C(=O)N1c1ccc(N2CCOCC2)cc1 (centres undefined)	2	1	3	-1	-1	1	nt	nt	nt
CCCn1c2ccccc2c2nnc(SCc3[nH]c(=O)[nH]c3C(=O)CCCCC(=O)OCC)nc21	-2	-4	-4	30*	3	0	1	-4	19*
O=C(NC1CCCCCC1)c1cccnc1Sc1ccccc1	2	-2	-4	24*	7	-6	0	0	-3
C[C@H]1CN([C@@H](C)CO)C(=O)CCCn2nncc2CO[C@@H]1CN(C)S(=O)(=O)c1ccc(Oc2ccccc2)nc1	-1	-1	2	26*	-1	3	0	2	-13
CC(NC(=O)/C(C#N)=C/c1cn[nH]c1-c1ccccc1)c1ccccc1 (centres undefined)	-2	1	4	0	-4	-7	nt	nt	nt
O=C(COC(=O)/C=C/c1ccco1)Nc1cc(S(=O)(=O)N2CCOCC2)ccc1Cl	1	17	2	15*	5	3	1	-6	-13
O=C(/C(=N/N=C/c1ccc(O)c(O)c1O)c1ccccc1)c1ccccc1	-8	-3	0	14*	-11	-4	3	-13	28*

Screening data (PubChem BioAssay)
